Experimental findings from ChEMBL document CHEMBL1127860, “Design, synthesis, X-ray analysis, and dopamine receptor-modulating activity of mimics of the "C5" hydrogen-bonded conformation in the peptidomimetic 2-oxo-3(R)-[(2(S)-pyrrolidinylcarbonyl)amino]-1- pyrrolidineacetamide” (J Med Chem, 1994) are described below.

In experiment [1] the target is D(2) dopamine receptor (Bos taurus) (UniProt P20288).
Experiment [2] has the same target. The source holds these as a separate data set.
For experiment [3] the target is unchanged. Description: Percentage of sites in low affinity form for the agonist in the absence of (Gpp(NH)p). It counts as functional.
Experiment [4] shares this target. Kind of experiment: Percentage of sites in high affinity form for the agonist in the absence of (Gpp(NH)p. It counts as functional.
For experiment [5] the target is unchanged. Description: Percentage of sites in low affinity form for the agonist in the presence of (Gpp(NH)p). It counts as functional.
The nature of experiment [6]: Ratio of Rh and RL Inhibitor constants in presence of (Gpp(NH)p).
Experiment [7] addresses D(2) dopamine receptor (Bos taurus) (UniProt P20288). Description: Binding towards dopamine D2 receptor using [3H]spiroperidol in presence of (Gpp(NH)p).
A short description of experiment [8]: Ratio of Rh and RL Inhibitor constants in absence of (Gpp(NH)p).
The target in experiment [9] is D(2) dopamine receptor (Bos taurus) (UniProt P20288). Kind of experiment: Percentage of sites in high affinity form for the agonist in the presence of (Gpp(NH)p). It counts as functional.
The target is the same in experiment [10]. Kind of experiment: Binding towards dopamine D2 receptor using [3H]spiroperidol in the absence of (Gpp(NH)p).
Experiment [11] shares this target. Kind of experiment: Tested for the ability to enhance the binding of the dopamine D2 receptor agonist N-propylnorapomorphine (NPA) in the presence of (Gpp(NH)p). An outline of the steps:
(§1)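 High-affinity [³H]NPA (0.05 nM) binding to bovine striatal membranes, 1 h at 22 °C, then GF/B filtration. Compound at 1, 10 or 100 nM, either with 100 μM Gpp(NH)p added directly or after a 2 h, 4 °C preincubation with Gpp(NH)p and washing. Expressed as % of maximal specific binding in Gpp(NH)p-free membranes. Mean ± SEM of five experiments.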

Experiment [12] shares this target. Kind of experiment: Tested for the ability to enhance the binding of the dopamine D2 receptor agonist N-propylnorapomorphine (NPA) in the absence of (Gpp(NH)p). Summed up: as §1

Sequence of D(2) dopamine receptor (Bos taurus) (P20288 whole entry): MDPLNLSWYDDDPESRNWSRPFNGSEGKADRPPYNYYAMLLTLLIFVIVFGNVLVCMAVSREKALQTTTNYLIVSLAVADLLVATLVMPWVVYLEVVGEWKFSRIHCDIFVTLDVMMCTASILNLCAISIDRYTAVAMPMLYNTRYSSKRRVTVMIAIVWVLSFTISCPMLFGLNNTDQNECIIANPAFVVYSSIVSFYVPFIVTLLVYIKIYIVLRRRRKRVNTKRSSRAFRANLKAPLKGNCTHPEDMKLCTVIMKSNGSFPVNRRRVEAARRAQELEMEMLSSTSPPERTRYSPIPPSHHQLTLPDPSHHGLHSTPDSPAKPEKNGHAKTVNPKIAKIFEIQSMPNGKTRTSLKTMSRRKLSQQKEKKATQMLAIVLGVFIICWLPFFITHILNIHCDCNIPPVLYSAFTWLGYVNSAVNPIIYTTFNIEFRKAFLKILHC

Take `NC(=O)CN1CC[C@@H](N2CC(=O)N3CCC[C@H]3C2=O)C1=O`: the results for the KL in experiment [1] and in experiment [2] were 56 nM and 64 nM, respectively. For the same compound, the RL in experiment [3] came to 33%; in experiment [5], 59%. In addition, the results for the RH in experiment [4] and in experiment [9] were 65% and 42%, respectively. In addition, the values for the Ratio in experiment [6] and in [8] were 0.71 and 1.97, respectively. The KH in experiment [7] turned out to be 0.05 nM; in experiment [10], 0.02 nM.

Turning to `CC1(C)N2CCC[C@H]2C(=O)N1[C@@H]1CCN(CC(N)=O)C1=O`, the KL in experiment [11] was 77 nM; in experiment [12], 61 nM. In addition, the RL turned out to be 34% in experiment [3] and 64% in [5]. Also, the RH in experiment [4] was found to be 65%; in experiment [9] it was 36%. Also, the figures for the Ratio in [6] and in experiment [8] were 0.56 and 1.91, respectively. Also, the KH in experiment [7] amounted to 0.07 nM; in experiment [10], 0.03 nM.
